# Test results as given in ChEMBL document CHEMBL1154220, “Inhibitors of aldose reductase and formation of advanced glycation end-products in moutan cortex (Paeonia suffruticosa)” (J Nat Prod, 2009).
# Assays:
# [1] = target: Aldo-keto reductase family 1 member B1 (Rattus norvegicus, UniProt P07943); assay: Inhibition of Sprague-Dawley rat lens aldose reductase by spectrofluorimetry; type: single protein
# Procedure, shortened: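 Crude enzyme: supernatant of lenses from 8-week-old rats (250-280 g), homogenized in 135 mM Na/K phosphate pH 7.0 with 0.5 mM PMSF and 10 mM 2-mercaptoethanol, spun 14 000 rpm 30 min. NADP converted to fluorophore with NaOH/imidazole at 60 °C for 10 min, read ex 360/em 460 nm. IC50 from dose-response curves, triplicate, mean ± SE.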
# [2] = Inhibition of advanced glycation end product formation after 14 day in phosphate buffer at pH7.4 by spectrofluorimetry; type: physicochemical
# Procedure, shortened: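 BSA (10 mg/mL stock) in 50 mM phosphate pH 7.4 with 0.02% sodium azide, plus 0.2 M fructose and glucose, incubated with serially diluted samples at 37 °C for 14 days in screw-cap tubes. Aminoguanidine served as reference. Fluorescence read at ex 350/em 450 nm. IC50 from dose-response curves, triplicate, mean ± SE.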
IC50 [1] [µM],IC50 [2] [µM],SMILES
36.2,10.8,CCCCO[C@]12C[C@]3(C)OC(O1)[C@]1(COC(=O)c4ccccc4)[C@@H]2C[C@@]31O[C@@H]1O[C@H](CO)[C@@H](O)[C@H](O)[C@H]1O
> 50,> 500,CO[C@H]1O[C@@]2(C)CC(=O)[C@H]3C[C@]2(O[C@@H]2O[C@H](COC(=O)c4ccccc4)[C@@H](O)[C@H](O)[C@H]2O)[C@]13COC(=O)c1ccccc1
> 50,> 500,C[C@@]12C[C@@]3(O)OC(O1)[C@]1(COC(=O)c4ccc(O)cc4)[C@@H]3C[C@@]21O[C@H]1O[C@H](COC(=O)c2ccccc2)[C@@H](O)[C@H](O)[C@H]1O
> 50,> 500,C[C@@]12C[C@@]3(O)OC(O1)[C@]1(COC(=O)c4ccc(O)cc4)[C@@H]3C[C@@]21O[C@@H]1O[C@H](COC(=O)c2ccccc2)[C@@H](O)[C@H](O)[C@H]1O
> 50,> 500,C[C@@]12C[C@@]3(O)O[C@@H](O1)[C@]1(COC(=O)c4ccccc4)[C@@H]3C[C@]12O[C@@H]1O[C@H](COC(=O)c2ccccc2)[C@@H](O)[C@H](O)[C@H]1O [BENZOYLPAEONIFLORIN]
44.6,11.3,C[C@@]12C[C@@]3(O)O[C@@H](O1)[C@]1(COC(=O)c4ccccc4)[C@@H]3C[C@]12O[C@@H]1O[C@H](COC(=O)c2cc(O)c(O)c(O)c2)[C@@H](O)[C@H](O)[C@H]1O [GALLOYLPAEONIFLORIN]
> 50,> 500,C[C@@]12C[C@@]3(O)OC(O1)[C@]1(COC(=O)c4ccccc4)[C@@H]3C[C@@]21O[C@@H]1O[C@H](COC(=O)c2ccc(O)cc2)[C@@H](O)[C@H](O)[C@H]1O [NUDANPINOSIDE H]
> 50,> 500,C[C@@]12C[C@@]3(O)O[C@@H](O1)[C@]1(COC(=O)c4ccc(O)cc4)[C@H]3C[C@@]12O[C@@H]1O[C@H](CO)[C@@H](O)[C@H](O)[C@H]1O [OXYPAEONIFLORIN]
> 50,> 500,C[C@@]12C[C@@]3(O)O[C@@H](O1)[C@]1(COC(=O)c4ccccc4)[C@H]3C[C@@]12O[C@@H]1O[C@H](CO)[C@@H](O)[C@H](O)[C@H]1O [PAEONIFLORIN]

# Second part, the compound before the results:
SMILES,IC50 [1] [µM],IC50 [2] [µM]
Cc1cc2c(cc1O)[C@@H](CO)CO2,> 50,177
C=C1CC[C@]2(C(=O)O)CC[C@]3(C)C(=CC[C@@H]4[C@@]5(C)CC[C@H](O)[C@@](C)(CO)[C@@H]5CC[C@]43C)[C@@H]2C1,28.8,> 500
CO[C@@]12C[C@@H]3C(=O)[C@@](C)(C1)OC(O2)[C@H]3COC(=O)c1ccccc1,> 50,> 500
O=C(O)CC1(CC(=O)O)CCCC1,31.8,–
C[C@@]12CC(=O)[C@H]3C[C@]1(O)O[C@H](O2)[C@@H]3COC(=O)c1ccccc1 [PAEONIFLORIGENONE],> 50,> 500
COc1ccc(C(C)=O)c(O[C@@H]2O[C@H](CO[C@@H]3OC[C@H](O)[C@H](O)[C@H]3O)[C@@H](O)[C@H](O)[C@H]2O)c1 [PAEONOLIDE],> 50,> 500
COc1ccc(C(C)=O)c(O)c1 [PAEONOL],> 50,> 500
CC1(C)[C@@H](O)CC[C@]2(C)[C@H]3C=CC4=C(O)C(=O)C(=O)[C@@]4(C)[C@]3(C)CC[C@@H]12 [PALBINONE],11.4,> 500
N=C(N)NN [PIMAGEDINE],–,1030
